Screens from PubChem.
Tn7 DDE FP – disrupts Tn7 cyclic peptide binding to fibrin D-Dimer-E complex. FP displacement of FITC-Tn7 peptide from fibrin DD(E); 0% = median of compound wells per plate. 370,000 compounds, 0.13% hits. AID 720508. inhibition, % at 8.3 µM. P02675;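 active means inhibition above the mean of compounds falling within the control limits plus 3 SD of them, cut at about 14% in these data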;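 further: 0% = plate median of compound wells and 100% = 10 µM Aha-Tn7 peptide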
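Measure: % inhibition scaled between sample-field median and high-control FP; Test system: human fibrin DD(E); Quantity: 2 µM final DD(E) protein; Doses: one dose, 8.3 µM nominal; Schedule: compound with protein 10 min, then 3 h after probe, room temperature; Detection: fluorescence polarization; Medium: Tris buffer with calcium and detergent, pH 7.8.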
PLCb3 inh – PLC-beta3 (human) inhibition, primary screen; inhibition, % at 12.2 µM; AID 720704; Q01970; 370,000 compounds, 0.18% hits; Purified PLC-beta3, fluorogenic substrate, fluorescence; in the data active means inhibition above about 11%;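 further: 0% = median of compound wells on plate and 100% = full blocker control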
DDE Tn6 FP inh – inhibitors of Tn6 peptide binding to human fibrin DD(E) | inhibition, % at 8.3 µM | P02675 | 370,000 compounds, 0.21% hits | Fibrin DD(E) TRITC-Tn6 fluorescence polarization displacement | AID 720509;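 active means inhibition above a per-campaign cutoff: mean of compounds within control limits plus 3 SD, cut at about 15% in these data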;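 further: 0% = median of all compound wells on the plate and 100% = blocking peptide control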
ADAM17 inh – inhibits human ADAM17 | AID 720648 | 370,000 compounds, 0.83% hits | recombinant ADAM17, EDANS/DABCYL FRET peptide cleavage | inhibition, % at 6.95 µM | P78536;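 active means inhibition above the mean of compounds lying between control limits plus 3 SD, set per campaign, cut at about 8.5% in these data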;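 further: 0% = DMSO-only wells as the low control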
PLC-gamma1 inh – PLC-gamma1 (human) inhibition, primary screen; P19174; purified PLC-gamma1, fluorogenic substrate, fluorescence; inhibition, % at 12.2 µM; 370,000 compounds, 0.84% hits; AID 720700; in the data active means inhibition above about 9.5%
Target sequence (P19174 whole entry, looked up): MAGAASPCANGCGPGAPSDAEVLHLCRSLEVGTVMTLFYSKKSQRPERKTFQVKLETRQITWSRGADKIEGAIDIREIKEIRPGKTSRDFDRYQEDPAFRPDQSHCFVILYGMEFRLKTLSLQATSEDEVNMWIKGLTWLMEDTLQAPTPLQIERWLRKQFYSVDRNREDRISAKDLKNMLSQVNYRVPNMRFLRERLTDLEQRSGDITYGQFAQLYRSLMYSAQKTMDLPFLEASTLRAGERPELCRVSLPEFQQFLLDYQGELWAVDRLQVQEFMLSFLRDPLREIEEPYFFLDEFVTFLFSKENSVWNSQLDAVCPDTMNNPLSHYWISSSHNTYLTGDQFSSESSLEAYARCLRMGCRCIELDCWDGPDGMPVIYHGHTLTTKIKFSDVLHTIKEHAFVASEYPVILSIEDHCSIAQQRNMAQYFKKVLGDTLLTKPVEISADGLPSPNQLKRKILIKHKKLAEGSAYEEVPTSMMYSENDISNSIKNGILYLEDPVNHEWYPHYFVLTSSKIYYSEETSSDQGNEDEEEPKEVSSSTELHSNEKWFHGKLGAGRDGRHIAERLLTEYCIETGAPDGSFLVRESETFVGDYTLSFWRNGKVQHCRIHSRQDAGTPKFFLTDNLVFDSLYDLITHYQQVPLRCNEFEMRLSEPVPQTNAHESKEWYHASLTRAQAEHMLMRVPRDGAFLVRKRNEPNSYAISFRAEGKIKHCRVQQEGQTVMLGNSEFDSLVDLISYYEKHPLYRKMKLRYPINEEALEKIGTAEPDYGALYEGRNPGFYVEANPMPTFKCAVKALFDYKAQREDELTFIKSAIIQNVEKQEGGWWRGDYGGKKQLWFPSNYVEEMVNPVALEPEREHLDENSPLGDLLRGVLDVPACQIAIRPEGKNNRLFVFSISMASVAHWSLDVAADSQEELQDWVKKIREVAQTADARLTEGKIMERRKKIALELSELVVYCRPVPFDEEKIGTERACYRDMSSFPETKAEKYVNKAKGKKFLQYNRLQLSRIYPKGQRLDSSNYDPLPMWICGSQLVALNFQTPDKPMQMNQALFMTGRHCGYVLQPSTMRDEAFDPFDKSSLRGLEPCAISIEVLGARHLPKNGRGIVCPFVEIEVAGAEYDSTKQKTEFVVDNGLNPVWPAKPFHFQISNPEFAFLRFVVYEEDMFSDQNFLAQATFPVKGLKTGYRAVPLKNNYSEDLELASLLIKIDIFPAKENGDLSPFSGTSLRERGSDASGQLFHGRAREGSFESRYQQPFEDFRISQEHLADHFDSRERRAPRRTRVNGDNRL
ADAM10 inh – inhibitors of human ADAM10. O14672. recombinant ADAM10, EDANS/DABCYL FRET peptide cleavage, 3 h. inhibition, % at 7 µM. 370,000 compounds, 0.62% hits;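 active means inhibition above a per-campaign cutoff equal to the mean of compounds falling between control-based bounds plus 3 SD, cut at about 20% in these data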;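 further: 0% = DMSO wells while the 100% control is not disclosed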
ADAM10 confirm – confirmation of inhibitors of human ADAM10 | shares compounds with ADAM10 inh | 2,100 compounds, 1% hits | AID 743208 | inhibition, % at 6.95 µM | ADAM10 QFRET peptide cleavage, EDANS fluorescence;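 active means inhibition above about 20% chosen separately for each screening run, limit read from the data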;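 further: 0% = DMSO wells and 100% = marimastat wells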
ADAM17 ctr – inhibits human ADAM17 in ADAM10 exosite counter-screen. shares compounds with ADAM10 inh. ADAM17 QFRET peptide cleavage, EDANS fluorescence. inhibition, % at 6.95 µM. 2,100 compounds, 0.5% hits. AID 743214;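 active means mean triplicate inhibition above the solvent-only control wells' mean plus 3 SD, cut at about 12% in these data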;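 further: 0% = DMSO wells and 100% = marimastat wells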
* = called active by the depositor; . = no result shown. Sampled rows, rich in hits. Any-hit rate of the full collection: about 2.3%.

SMILES	Tn7 DDE FP	PLCb3 inh	DDE Tn6 FP inh	ADAM17 inh	PLC-gamma1 inh	ADAM10 inh	ADAM10 confirm	ADAM17 ctr
O=C(COc1ccc(Br)cc1Cl)NC1CCCCC1	-11	-1	4	3	0	-6	.	.
CCOC(=O)[C@H]1[C@H]2COc3ccc(Br)cc3[C@H]2N2C(=O)CN(Cc3ccc(C)cc3)C(=O)[C@@]12C	10	1	-3	5	-2	20*	1	1
Clc1ccccc1C1CC(c2ccccc2)Nc2ncnn21 (centres undefined)	0	-3	2	-3	3	92*	2	-1
O=C1NC[C@H](c2ccccc2)OC(=O)[C@@H](Cc2ccc(F)cc2)CC/C=C/C[C@@H]1CC(=O)N(CCO)Cc1ccccc1	4	5	0	6	7	23*	0	2
O=C(Nc1ccc(Cl)c([N+](=O)[O-])c1)C(Sc1ccccc1)c1ccccc1 (centres undefined)	2	6	-11	11*	5	26*	8	3
S=c1[nH]nc(CNc2ccc(Cl)cc2)n1Cc1ccccc1	-2	-6	8	7	-1	10	.	.
O=C(NCCC(=O)N1CCN(S(=O)(=O)c2ccc(Cl)cc2)CC1)Nc1ccccc1	2	-4	-5	-1	0	4	.	.
Cc1ccc(NS(=O)(=O)c2cc(C(=O)NCCSC3CCCCC3)ccc2C)cc1	1	3	9	6	-1	21*	3	2
CCCCCCCC1CC(CSC(=N)N)OC1=O (centres undefined)	4	2	13	-4	4	-10	.	.
Cc1ccc(C(=O)NC(=S)NNC(=O)c2ccccc2)cc1	1	-4	4	4	4	10	.	.
COc1ccc(S(=O)(=O)N2CCN(C(=O)c3ccc([N+](=O)[O-])o3)CC2)cc1	-4	5	2	5	9	21*	1	1
COC(=O)c1ccc(NCc2c(O)ccc(O)c2Br)cc1Cl	6	2	-11	17*	9.8*	41*	4	1
Cc1ccc(S(=O)(=O)N(C)C[C@@H]2OCCCC[C@H](C)Oc3ccc(NC(=O)Nc4ccc(F)cc4)cc3C(=O)N([C@H](C)CO)C[C@H]2C)cc1	-1	2	-5	8	-1	23*	7	3
CCOc1cc(/C=C/c2ccc3cccc([N+](=O)[O-])c3n2)ccc1O	-2	4	-6	7	6	22*	7	1
ON=C1c2ccccc2-c2ccc(Br)cc21	8	1	-5	8	3	26*	2	1
COc1ccc(S(=O)(=O)Nc2ccc3cn[nH]c3c2)cc1C	3	-2	-12	4	-7	-1	.	.
Nn1c(SCC(=O)Nc2ccccc2-c2ccccc2)nnc1-c1n[nH]c2c1CCC2	-4	4	6	2	2	8	.	.
CC(NC(=O)/C(C#N)=C/c1cn[nH]c1-c1ccccc1)c1ccccc1 (centres undefined)	-2	-2	-7	1	3	-2	.	.
CC(C)NC(=O)c1c(CSc2ccc(Cl)cc2)noc1C(=O)NCc1ccccc1	7	-6	-5	5	2	22*	3	2
Cc1nn(-c2ccccc2)c2sc(C(=O)NC3CCCC3)cc12	3	-3	3	-7	-3	-29	.	.
Cc1ccccc1NC(=O)Cc1nc(COC(=O)c2nc(Cl)ccc2Cl)cs1	-1	-5	3	-2	-2	-6	.	.
CC(C)CCNC(=O)C1COC(O)(C(Cc2ccccc2)NC(=O)[C@@H](NC(=O)OCc2ccccc2)C(C)C)CN1 (some centres undefined)	-2	-3	6	-3	-1	-5	.	.
CCO[C@H]1OC(C(=O)NCc2ccccc2)=C[C@@H](c2ccc(C(F)(F)F)cc2)[C@@H]1CCCO	1	2	-4	2	2	22*	-1	0
COc1ccc(CN2C(=O)CCCC2(C)c2nnnn2-c2ccc3c(c2)OCCO3)cc1 (centres undefined)	-2	0	0	-6	0	-7	.	.
COC(=O)[C@]12C[C@H](CC(=O)NCCc3ccccc3OC)C(=O)N(Cc3cccc4ccccc34)C1=C[C@H](C1CCCC1)O[C@@H]2C	-9	4	5	7	6	25*	10	3
SMILES	Tn7 DDE FP	PLCb3 inh	DDE Tn6 FP inh	ADAM17 inh	PLC-gamma1 inh	ADAM10 inh	ADAM10 confirm	ADAM17 ctr
COc1ccc2c(c1)OC[C@H]1[C@H]2N2C(=O)CN(Cc3ccccc3)C(=O)[C@@]2(C)[C@H]1c1ccccc1	1	3	0	8	1	23*	4	1
Cc1[nH]c2ccccc2c1C(=O)c1c(N)[nH]c(C(=O)c2ccccc2)c1-c1ccc(Cl)cc1	5	-15	0	5	-12	21*	8	2
COc1cc(S(=O)(=O)N2CCN(Cc3ccc4c(c3)OCO4)CC2)c(C)cc1C	7	0	-3	5	5	11	.	.
N#Cc1ccc(/C=C2\CC3(OC(=O)c4ccc(F)cc4)CCCN2C3)cc1 (centres undefined)	-2	-5	-11	1	-1	1	.	.
COc1ccc([N+](=O)[O-])cc1NC(=O)C(C)c1ccccc1 (centres undefined)	4	3	-6	0	4	5	.	.
CC(C)(C)c1ccc(C(=O)Nc2cc(Cl)c(Cl)cc2C(=O)O)cc1	-5	-5	-8	2	0	20*	3	0
Cc1ccc(CNC(=O)OC(C)(C)C)c(/C=C/S(=O)(=O)NC2CCCC2)c1	-1	-1	-2	-3	6	0	.	.
COc1cc(CNn2c(C)n[nH]c2=S)cc(Cl)c1OCc1ccccc1	2	2	4	5	8	28*	-1	0
C/C(N)=C(/C#N)C(=O)CSc1nn(-c2ccc(Cl)cc2)c(=S)s1	-6	5	-10	8	3	24*	4	1
O=C(Nc1ccc(OCC(F)(F)C(F)F)c(C(F)(F)F)c1)c1ccccc1	8	0	-2	7	-4	24*	3	0
O=C(O)c1ccccc1NS(=O)(=O)c1cccc2cccnc12	-2	11*	-2	0	8	22*	-1	0
